The target of data set [1] is Structural capsid protein (Human immunodeficiency virus 1, UniProt Q76129). Description: Inhibition of CAI-biotin peptide binding to GST-tagged HIV1 capsid C-terminal domain by alphascreen assay. Summed up:
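Competitive AlphaScreen assay: test compound competes with CAI-biotin peptide for binding to GST-CA. IC50 is the compound concentration that lowers the AlphaScreen signal by 50%.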
For orientation: Alpha assays give light when donor and acceptor beads are brought close together.

The nature of data set [2]: Solubility of compound in PBS by UV spectral analysis. Format: physicochemical.
In data set [3] the test system is Human immunodeficiency virus 1. Description: Antiviral activity against HIV1 NL4-3 infected in human MT4 cells assessed as inhibition of viral replication after 3 days by luciferase reporter gene assay. Format: functional, organism-based. Particulars: Human immunodeficiency virus 1, NL4-3, MT4, 72 h. The essentials:
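Two-fold serial dilutions of compound were added to MT-4 cells infected with HIV-1 NL4-3 carrying a Renilla luciferase reporter. Replication was read as luciferase activity after 3 days. EC50 is the concentration inhibiting replication by 50%.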

A short description of data set [4]: Cytotoxicity against human MT4 cells after 72 hrs by XTT assay. Format: cell-based. Summed up: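 The XTT read-out was run in parallel with the MT-4 infectivity assay, with two-fold serial compound dilutions on MT-4 cells.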
Background: Tetrazolium assays rely on reduction of a dye to a coloured formazan, in cell work by metabolically active cells.

From ChEMBL document CHEMBL3822354, “Synthesis and evaluation of 2-pyridinylpyrimidines as inhibitors of HIV-1 structural protein assembly” (Bioorg Med Chem Lett, 2016) come the findings set out here.

The IC50 is the concentration at which inhibition is half-maximal. A high value points to weaker potency. The solubility is the concentration that dissolves in the medium under given conditions. A high value points to much dissolved substance. Broadly, the EC50 is the midpoint of the concentration-response curve. By CC50 is commonly meant the concentration at which the toxic effect on the cells reaches its halfway point. A high value points to lower toxicity to the cells.

Each structure is given as a SMILES string. In brackets after ≈: the same amount, converted by molar mass.

Chain of Structural capsid protein (Q76129 whole entry, the tested form may be a part): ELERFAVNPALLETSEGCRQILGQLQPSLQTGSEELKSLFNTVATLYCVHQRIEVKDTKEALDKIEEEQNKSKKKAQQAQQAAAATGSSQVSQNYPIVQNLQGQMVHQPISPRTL

In the case of `CCOC(=O)c1ccc(Nc2ccnc(-c3ccncc3)n2)cc1`, the IC50 in data set [1] came to 28 µM. Moreover, the solubility in data set [2] came out at 52 µM (≈ 16.7 µg/mL).

The compound `Fc1ccc(Nc2ccnc(-c3cccnc3)n2)cc1F` had an IC50 in data set [1] of 38 µM. This compound also displayed a solubility in data set [2] of 67 µM (≈ 19 µg/mL).

Regarding `Cc1cc(Nc2ccc(C(=O)NCCF)cc2)nc(-c2cccnc2)n1`, the concentration giving a half-maximal response (EC50) in data set [3] stood at 25 µM. For the same compound, the half-maximal inhibitory concentration (IC50) in data set [1] stood at 8 µM. In addition, the solubility in data set [2] amounted to 99 µM (≈ 34.8 µg/mL). In data set [4], this compound showed a CC50 at 72 h of 44 µM.

For `O=C(NCCF)c1ccc(Nc2ccnc(-c3cccnc3)n2)cc1`, the IC50 in data set [1] was 34 µM. The compound further registered a solubility in data set [2] of 99 µM (≈ 33.4 µg/mL).

With `CC(=O)c1cccc(Nc2cc(C)nc(-c3ccncc3)n2)c1`, the IC50 in data set [1] is above 100 µM. The solubility in data set [2] stood at 29 µM (≈ 8.83 µg/mL).

As to `CC(=O)c1ccc(Nc2cc(C)nc(-c3cccnc3)n2)cc1`, the EC50 in data set [3] was determined as 50 µM. In data set [1], this compound showed an IC50 of 12 µM. For the same compound, the solubility in data set [2] is 94 µM (≈ 28.6 µg/mL). Also, the midpoint of cytotoxicity in data set [4], the CC50 at 72 h, lay at 77 µM.

With `CC(=O)c1ccc(Nc2cc(C)nc(-c3ccncc3)n2)cc1`, the 50% inhibitory concentration (IC50) in data set [1] was 54 µM. The compound also came in with a solubility in data set [2] of 6 µM (≈ 1.83 µg/mL).

For `CC(=O)c1cccc(Nc2ccnc(-c3cccnc3)n2)c1`, in data set [1], the half-maximal inhibitory concentration (IC50) was 39 µM. In addition, in data set [2], the concentration in solution (solubility) was 97 µM (≈ 28.2 µg/mL).

Compound `CC(=O)c1ccc(F)c(Nc2cc(C)nc(-c3cccnc3)n2)c1` gave an IC50 in data set [1] above 100 µM. Further, the solubility in data set [2] amounted to 58 µM (≈ 18.7 µg/mL).

`CCOC(=O)c1cccc(Nc2ccnc(-c3ccncc3)n2)c1` had an IC50 in data set [1] above 100 µM. This compound also registered a solubility in data set [2] of 46 µM (≈ 14.7 µg/mL).

In turn, `Cc1cc(Nc2cc(C(=O)NCCF)ccc2F)nc(-c2cccnc2)n1` showed an IC50 in data set [1] of 52 µM. The same compound yielded a solubility in data set [2] of 98 µM (≈ 36.2 µg/mL).

For `Cc1cc(Nc2ccc(C(=O)NCCF)cc2)nc(-c2ccncc2)n1`, the IC50 in data set [1] was above 100 µM. The same compound had a solubility in data set [2] of 40 µM (≈ 14.1 µg/mL).

In data set [1], `Cc1cc(Nc2cc(F)c(F)c(F)c2)nc(-c2cccnc2)n1` gave an IC50 of 22 µM. Further, the solubility in data set [2] is 73 µM (≈ 23.1 µg/mL).

With `CC(=O)c1ccc(Nc2ccnc(-c3cccnc3)n2)cc1`, in data set [1], the IC50 came to 53 µM. The solubility in data set [2] came out at 98 µM (≈ 28.5 µg/mL).

In data set [1], `O=C(NCCF)c1ccc(Nc2ccnc(-c3ccncc3)n2)cc1` gave an IC50 above 100 µM. In data set [2], this compound yielded a solubility of 97 µM (≈ 32.7 µg/mL).

In data set [1], `CCOC(=O)c1ccc(Nc2cc(C)nc(-c3ccncc3)n2)cc1` came in with an IC50 of 36 µM. In data set [2], this compound returned a solubility of 4 µM (≈ 1.34 µg/mL).

`Cc1cc(Nc2ccc(C(=O)N3CCN(c4ccc(F)cc4)CC3)cc2)nc(-c2cccnc2)n1` came in with a half-maximal inhibitory concentration (IC50) in data set [1] of 20 µM. In data set [2], this compound yielded a solubility of 42 µM (≈ 19.7 µg/mL).

As for `Cc1cc(Nc2ccc(C(=O)NCCF)cc2F)nc(-c2cccnc2)n1`, the half-maximal effective concentration (EC50) in data set [3] is above 100 µM. Further, the IC50 in data set [1] came out at 15 µM. In data set [2], this compound registered a solubility of 50 µM (≈ 18.5 µg/mL). In data set [4], this compound yielded a CC50 at 72 h above 100 µM.

Take `O=C(NCCF)c1ccc(Nc2ccnc(-c3cccnc3)n2)cc1F`: the IC50 in data set [1] came out at 43 µM. The concentration in solution in data set [2] (solubility) was 84 µM (≈ 29.8 µg/mL).

Turning to `O=C(NCCF)c1cc(Nc2ccnc(-c3cccnc3)n2)ccc1F`, the half-inhibitory concentration (IC50) in data set [1] came out at 68 µM. The compound further came in with a solubility in data set [2] of 97 µM (≈ 34.5 µg/mL).

Turning to `Cc1cc(Nc2ccc(C(=O)NCCF)c(F)c2)nc(-c2ccncc2)n1`, the 50% inhibitory concentration (IC50) in data set [1] was above 100 µM. In data set [2], this compound yielded a solubility of 9 µM (≈ 3.32 µg/mL).

`Fc1ccc(Nc2ccnc(-c3ccncc3)n2)cc1F` displayed a half-maximal inhibitory concentration (IC50) in data set [1] of 81 µM. For the same compound, in data set [2], the concentration in solution (solubility) was 42 µM (≈ 11.9 µg/mL).

In turn, `CCOC(=O)c1ccc(Nc2ccnc(-c3cccnc3)n2)cc1` showed an IC50 in data set [1] of 19 µM. This compound also showed a solubility in data set [2] of 61 µM (≈ 19.5 µg/mL).

For the compound `Cc1cc(Nc2ccc(C(=O)NCCF)c(F)c2)nc(-c2cccnc2)n1`, the concentration for a half-maximal effect (EC50) in data set [3] was found to be 20 µM. In addition, the IC50 in data set [1] came out at 3 µM. Moreover, the concentration in solution in data set [2] (solubility) was 98 µM (≈ 36.2 µg/mL). In data set [4], this compound came in with a CC50 at 72 h of 35 µM.

`CC(=O)c1cccc(Nc2cc(C)nc(-c3cccnc3)n2)c1`: the EC50 in data set [3] worked out at 23 µM. The same compound came in with an IC50 in data set [1] of 10 µM. In addition, the solubility in data set [2] was found to be 95 µM (≈ 28.9 µg/mL). For the same compound, in data set [4], it took 64 µM to reach half-maximal cytotoxicity (CC50 at 72 h).

The compound `Cc1cc(Nc2ccc(C(=O)N3CCN(C(=O)C4CCCO4)CC3)cc2)nc(-c2cccnc2)n1` (configuration not stated) had a concentration for half-maximal inhibition (IC50) in data set [1] of 54 µM. Further, the concentration in solution in data set [2] (solubility) was 99 µM (≈ 46.8 µg/mL).

In data set [1], `CCOC(=O)c1ccc(Nc2cc(C)nc(-c3cccnc3)n2)cc1` came in with a concentration for half-maximal inhibition (IC50) of 21 µM. In data set [2], this compound showed a solubility of 71 µM (≈ 23.7 µg/mL).

In data set [1], `CC(=O)c1cc(Nc2cc(C)nc(-c3ccncc3)n2)ccc1F` had an IC50 of 83 µM. This compound also yielded a solubility in data set [2] of 23 µM (≈ 7.41 µg/mL).

In data set [1], `CCOC(=O)c1ccc(Nc2ccnc(-c3cccnc3)n2)c(F)c1` had a half-maximal inhibitory concentration (IC50) of 30 µM. Also, in data set [2], the solubility is 53 µM (≈ 17.9 µg/mL).

In data set [1], `O=C(NCCF)c1ccc(Nc2ccnc(-c3cccnc3)n2)c(F)c1` returned a half-inhibitory concentration (IC50) of 73 µM. Also, the solubility in data set [2] worked out at 96 µM (≈ 34.1 µg/mL).

In data set [1], `CC(=O)c1ccc(Nc2cc(C)nc(-c3cccnc3)n2)cc1F` gave an IC50 of 25 µM. In data set [2], the solubility is 32 µM (≈ 10.3 µg/mL).

In data set [1], `CC(=O)c1ccc(Nc2ccnc(-c3ccncc3)n2)cc1` displayed an IC50 above 100 µM. Moreover, the solubility in data set [2] was determined as 37 µM (≈ 10.7 µg/mL).

Regarding `CCOC(=O)c1ccccc1Nc1ccnc(-c2cccnc2)n1`, in data set [1], the IC50 is above 100 µM. Further, the solubility in data set [2] is 94 µM (≈ 30.1 µg/mL).

Compound `CCOC(=O)c1cccc(Nc2ccnc(-c3cccnc3)n2)c1` returned a half-inhibitory concentration (IC50) in data set [1] of 21 µM. This compound also yielded a solubility in data set [2] of 92 µM (≈ 29.5 µg/mL).

Regarding `CC(=O)c1cc(Nc2cc(C)nc(-c3cccnc3)n2)ccc1F`, the 50% effective concentration (EC50) in data set [3] is above 100 µM. Further, the half-inhibitory concentration (IC50) in data set [1] was 9 µM. The compound further gave a solubility in data set [2] of 40 µM (≈ 12.9 µg/mL). Besides, the cytotoxic concentration (CC50) at 72 h in data set [4] was above 100 µM.
